Source: PubChem
T cruzi inh = blocks replication of Trypanosoma cruzi. T. cruzi beta-gal in NIH3T3, luminescence, 90 h. inhibition, % (test concentration not listed). AID 1885. hit rate 1.4% among 300,000;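 active means mean inhibition across valid replicates above about 55%, limit read from the data; inconclusive means mean below that limit but half or more replicates reach it; inactive means mean below it, under half of replicates reach it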;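 further: signal also drops with host cell toxicity which is not excluded here; 0% = plate median of DMSO wells and 100% = zero luminescence signal; higher percent means less beta-gal luminescence so fewer parasites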
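Assay system: NIH/3T3 fibroblasts plus reporter T. cruzi. Amount: NIH/3T3 cells, 5,000 per well. Buffer or medium: DMEM, 2% fetal bovine serum. Doses: compound pinned at 50 nL/well, DMSO. Schedule: ≥90 h infection period, 3 h prior cell attachment. Signal: luminescent β-galactosidase signal after 60 min lysis. Read-out: parasite load inhibition, %.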
CSC inhib = cancer stem cell inhibition. cancer stem cell-like cells viability, luminescence. inhibition, % at 7.5 µM. hit rate 1.1% among 300,000. AID 2717; in the data active means inhibition above about 75%; inconclusive means no clear call, values can overlap the other calls; tested in HMLE shEcad cells
Mdm2-MdmX inh = human Mdm2/MdmX binding inhibition. O15151+Q00987. SaOS-2 split-luciferase Mdm2/MdmX complementation, luminescence. inhibition, % at 8 µM. hit rate 3% among 330,000. AID 485346;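 active means inhibition of at least 50% at 8 µM in the primary screen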
Target sequence (O15151 whole entry, looked up): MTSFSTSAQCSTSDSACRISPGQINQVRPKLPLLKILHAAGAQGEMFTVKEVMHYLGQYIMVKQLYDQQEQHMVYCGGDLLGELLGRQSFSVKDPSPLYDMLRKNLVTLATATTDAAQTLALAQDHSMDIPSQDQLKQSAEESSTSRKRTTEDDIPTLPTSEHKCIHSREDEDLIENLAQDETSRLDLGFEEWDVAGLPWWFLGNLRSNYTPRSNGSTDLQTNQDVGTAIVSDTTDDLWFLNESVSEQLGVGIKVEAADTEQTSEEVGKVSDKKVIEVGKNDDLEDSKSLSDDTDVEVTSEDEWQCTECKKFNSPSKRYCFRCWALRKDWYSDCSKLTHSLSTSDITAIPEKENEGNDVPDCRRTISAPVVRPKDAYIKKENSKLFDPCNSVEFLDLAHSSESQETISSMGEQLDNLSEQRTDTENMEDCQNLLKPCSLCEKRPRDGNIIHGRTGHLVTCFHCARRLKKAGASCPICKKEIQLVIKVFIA
Target sequence (Q00987 whole entry, looked up): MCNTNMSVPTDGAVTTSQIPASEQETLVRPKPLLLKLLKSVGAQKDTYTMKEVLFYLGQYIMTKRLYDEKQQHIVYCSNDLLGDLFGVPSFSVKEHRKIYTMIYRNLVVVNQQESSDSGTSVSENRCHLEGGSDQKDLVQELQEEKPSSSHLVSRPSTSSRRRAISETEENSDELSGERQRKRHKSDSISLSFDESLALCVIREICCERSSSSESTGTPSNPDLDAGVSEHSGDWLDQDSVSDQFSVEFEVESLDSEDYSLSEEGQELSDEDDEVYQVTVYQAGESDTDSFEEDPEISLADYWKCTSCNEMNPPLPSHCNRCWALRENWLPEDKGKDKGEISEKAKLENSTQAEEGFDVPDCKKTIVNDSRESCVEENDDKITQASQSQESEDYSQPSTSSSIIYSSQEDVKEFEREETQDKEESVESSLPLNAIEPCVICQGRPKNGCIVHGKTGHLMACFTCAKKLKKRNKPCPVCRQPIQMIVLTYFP
aSyn UTR inh = 5' untranslated region of α-synuclein, MLPCN primary screen; alpha-synuclein 5'UTR reporter, inhibitor activity; inhibition, % (tested at 7.5 µM); hit rate 0.82% among 300,000; AID 1813; in the data active means inhibition above about 60%; inconclusive means no clear call, values can overlap the other calls;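 further: H4 neuroglioblastoma cells stably carrying SNCA 5'UTR luciferase fusion; 0% = DMSO wells and 100% = positive control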
SKKanGAS inh = SKKanGAS growth inhibition | S. pyogenes SKKanGAS, kanamycin growth, BacTiter-Glo, 6 h | inhibition, % at 7.5 µM | hit rate 1.3% among 300,000 | AID 1662;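 active means mean replicate score, as percent of positive control median, at least 50; inconclusive means mean below 50 but one replicate at or above 50; inactive means mean and every replicate below 50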;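 further: strain carries kanamycin resistance gene driven by streptokinase promoter and grows in 40 µg/ml kanamycin; loss of luminescence reflects streptokinase promoter inhibition or plain growth inhibition; 0% = median of DMSO wells and 100% = positive control at its reference dose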
Mdm2-MdmX conf = human Mdm2/MdmX binding inhibition, confirmed | shares compounds with Mdm2-MdmX inh | luminescent assay | inhibition, % at 8 µM | hit rate 55% among 10,000 | AID 489028; in the data active means inhibition above about 40%
Full FLuc ctr = counter-screen for Mdm2/MdmX inhibitors: full-length luciferase; shares compounds with Mdm2-MdmX inh; SaOS-2 full-length luciferase counterscreen, luminescence; inhibition, % at 8 µM; hit rate 77% among 6,200; AID 504607;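 active means mean inhibition at 8 µM reaching about 37%, which flags the compound as non-specific, limit read from the data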;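 further: p53-null SaOS-2 cells with luciferase driven by a doxycycline-inducible promoter; compound on cells about two nights before reading with doxycycline added after day one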
Starred values were filed as active, the others as inactive; u = inconclusive; x = not tested or not shown. In the library only some 5.4% were active in any assay of this set; here they are far more common.

SMILES	T cruzi inh	CSC inhib	Mdm2-MdmX inh	aSyn UTR inh	SKKanGAS inh	Mdm2-MdmX conf	Full FLuc ctr
CC(=O)Nc1ccc(S(=O)(=O)N(C)c2ccccc2)cc1	7	26	-23	17	5	x	x
COc1cc2c(cc1OC)C(C)N(C(=O)c1cc3c(C)cc(C)cc3[nH]1)CC2 (stereo not given)	14	62	67*	42	4	73*	48*
CS(=O)(=O)c1nc(-c2ccco2)cc(C(F)(F)F)n1	55*	112*	100*	-76	-20	100*	2
CCOc1ccc2c(c1)C(C)=CC(C)(C)N2	x	-1	15	x	x	x	x
O=C1/C(=C/c2ccccc2)Nc2ccccc21	-32	-5	-15	-44	-1	x	x
COc1ccc(/C=N/n2cnc3c([nH]c4ccc(Br)cc43)c2=O)cc1CN1CCOCC1	14	23	57*	-37	3	26	x
Cc1cc2c(cc1S(=O)(=O)N1CCN(c3ccc(Cl)cc3)CC1)OCCN2C	28	11	85*	20	7	4	x
COc1ccc2cc(C(=O)N/N=C/c3sc4ccccc4c3O)ccc2c1	15	147*	89*	-2	10	89*	32
O=C(O)c1ccc(Cl)c(S(=O)(=O)Nc2ccccc2C(=O)Nc2ccc(Cl)cc2)c1	-21	7	12	-46	17	x	x
O=C1/C(=C/c2ccccc2F)SC(=S)N1CCC(=O)N1CCCCC1CCO (stereo not given)	-1	15	61*	-30	1	25	x
Cc1ccccc1COc1cccc(/C=N/NC(=O)c2nnn(-c3nonc3N)c2C)c1	-8	-1	51*	-36	5	40	87*
CCOc1ccc(NC(=O)COC(=O)C23CC4CC(CC(C4)C2)C3)c([N+](=O)[O-])c1	6	-1	9	22	11	x	x
O=C(NC1CCN(Cc2cccc([N+](=O)[O-])c2)CC1)c1ccccc1	17	x	-1	-1	-2	x	x
COc1ccc(/C=N/NC(=O)c2[nH]c3ccc(Br)cc3c2-c2ccccc2)cc1	6	55	74*	80*	17	60*	108*
CCOc1ccc(C(=O)NCC(c2cccs2)N(C)C)cc1 (stereo not given)	-9	x	20	-17	-1	x	x
COc1cc(C(=O)OCCCN2CCCN(CCCOC(=O)c3cc(OC)c(OC)c(OC)c3)CC2)cc(OC)c1OC	32	-7	61*	-25	19	41*	86*
Cc1cc(C)n(Cc2ccc(NC(=O)c3nn(C)cc3[N+](=O)[O-])cc2)n1	-1	45	71*	-10	4	52*	59*
Cc1cccc(/C=C/C(=O)c2cc(Br)ccc(=O)c2O)c1	43	103*	54*	53	90*	36	73*
CCNc1nc(NCC)nc(SCCOC(=O)Nc2ccc(Cl)cc2Cl)n1	4	-8	16	30	45	x	x
CNC(=O)COC(=O)c1cc(-c2ccccc2)nn1-c1ccccc1	-1	-4	15	-10	-1	x	x
COc1cccc(NC(=O)CN(C)C(=O)c2cc3c(s2)CCC3)c1	-4	-4	7	17	-6	x	x
CCCC(=O)NC(c1ccc(Cl)cc1)c1ccc2cccnc2c1O (stereo not given)	65*	106*	78*	47	58*	84*	57*
O=C(OC1CCOC1=O)C1CCN(S(=O)(=O)c2c(Cl)cccc2Cl)CC1 (stereo not given)	20	x	26	3	45	x	x
O=C(c1ccc([N+](=O)[O-])cc1)N1CCSC1c1ccccc1 (stereo not given)	-14	-12	-4	-6	2	x	x
COc1ccc(-c2cc(-c3nc4ccccn4c3NCc3ccccc3)ccc2OC)cc1	x	98*	99*	x	x	99*	52*
SMILES	T cruzi inh	CSC inhib	Mdm2-MdmX inh	aSyn UTR inh	SKKanGAS inh	Mdm2-MdmX conf	Full FLuc ctr
C[n+]1c2n(c3ccccc31)N=C(c1ccc(-c3ccccc3)cc1)CS2	60*	39	80*	10	39	61*	26
CC(C)(Oc1ccc(Cl)cc1)C(=O)NCC(c1ccco1)N1CCCCC1 (stereo not given)	2	44	20	-4	-3	x	x
O=[N+]([O-])c1ccc(Cc2ccccn2)c([N+](=O)[O-])c1	x	-13	16	-3	5	x	x
Cc1nc(NC(=O)CSc2nc3cccnc3n2C2CCCCC2)sc1C	-10	-4	57*	1	22	19	96*
COc1ccc(CNC(=O)C[C@H]2C[C@H](C(=O)N3CCCCC3)[C@@]3(C)c4[nH]c5cc(CCC(=O)N(C)C)ccc5c4CCN3C2=O)cc1OC	x	x	34	x	x	x	x
O=C(NC(=S)Nc1ccccc1N1CCCC1)c1ccc(F)cc1	-2	-2	10	-33	-9	x	x
O=C(Nc1nc2c(s1)CCCC2)c1cc(-c2ccc3c(c2)OCO3)nc2ccccc12	39	19	18	-39	4	x	x
COC(=O)c1ccsc1NC(=O)CN1CCN(c2ncccn2)CC1	1	-7	-3	9	12	x	x
CC(=O)c1ccc(N2CCN(c3ccc4cc(S(=O)(=O)N5CCC(C)CC5)ccc4n3)CC2)cc1	-9	x	61*	47	7	-2	x
COc1ccc(CCNC(=O)c2cc3c(=O)n4ccccc4nc3n(Cc3ccco3)c2=N)cc1OC	31	-12	62*	19	2	41*	26
CCOC(=O)c1c(NC(=O)CC(C)C)sc(C(C)=O)c1C	17	-10	17	12	-5	x	x
OC(COCc1ccccc1)CN1CCN(Cc2ccc3c(c2)OCO3)CC1 (stereo not given)	21	x	-16	1	3	x	x
COc1ccc(-c2cn3c4c(sc3n2)CCCC4)cc1	31	-1	-85	18	-18	x	x
CN(C(=O)CC(=O)Nc1ccc(Cl)c(Cl)c1)c1ccccc1	2	-9	15	-19	-23	x	x
CS(=O)(=O)c1nc(S(=O)(=O)c2ccc(Cl)cc2)c(N2CCOCC2)s1	1	-6	57*	-75	-4	13	x
Cc1ccc(NC(=O)NNS(=O)(=O)c2ccc(Br)cc2)cc1	-18	10	5	10	-3	x	x
COc1ccc(-c2onc3ccc(Br)cc23)cc1	-4	6	-21	-23	3	x	x
CC(=O)Nc1nc(C)c(-c2csc(Nc3ccc(O)cc3)n2)s1	x	x	66*	x	x	68*	44*
CCOC(=O)c1c(-c2ccc(F)cc2)csc1NC(=O)CCN1CCOCC1	6	-7	22	31	-5	x	x
Cc1ccc(-c2ccc(/C=C(\C#N)C(=O)Nc3cc(C)nn3-c3ccccc3)o2)cc1	16	37	54*	20	8	4	x
